The record followed here is ChEMBL document CHEMBL2375246, “In silico identification of poly(ADP-ribose)polymerase-1 inhibitors and their chemosensitizing effects against cisplatin-resistant human gastric cancer cells” (Bioorg Med Chem Lett, 2013).

The source made the active and inactive calls. The calls are words filed in the database; no cut-off is given here.

Test [1] deals with YCC-3/D. Kind of test: Potentiation of cisplatin-induced cytotoxicity against human YCC-3/D cells assessed as reduction in cisplatin IC50 at 50 uM co-treated with cisplatin after 36 hrs by MTS assay. Format: functional, cell-based. (In general: Tetrazolium dyes change colour on reduction, which living cells bring about.)
The next test relates to YCC-3. Kind of test: Potentiation of cisplatin-induced cytotoxicity against human YCC-3 cells assessed as reduction in cisplatin IC50 at 50 uM incubated for 8 hrs prior to cisplatin-addition measured after 36 hrs by MTS assay. Format: functional, cell-based.
Test [2] relates to YCC-3/D. In words: Potentiation of cisplatin-induced cytotoxicity against human YCC-3/D cells assessed as reduction in cisplatin IC50 at 50 uM incubated for 8 hrs prior to cisplatin-addition measured after 36 hrs by MTS assay. Type of test: functional, cell-based. A digest of the protocol:
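Pretreatment format: cells seeded at 2500 cells/well, incubated overnight at 37 °C/5% CO2, exposed to PARP-1 inhibitor at 50 µM for 8 h. Inhibitor medium removed, cisplatin added over a concentration series for 36 h. MTS added for 2 h at 37 °C, absorbance read at 490 nm. Triplicate; cisplatin IC50 from % growth inhibition vs cisplatin concentration.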

A short description of test [3]: Cytotoxicity against human YCC-3/D cells after 36 hrs by MTS assay. Type of test: cell-based. The method in brief: (§1)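 Cells (YCC-3 parent, or YCC-3/D cisplatin-resistant line kept at 2.5 µg/mL cisplatin) seeded at 5000 cells/well, incubated overnight at 37 °C/5% CO2, then exposed to compound for 36 h. Medium replaced with MTS-containing medium for 2 h at 37 °C, absorbance read at 490 nm. Triplicate; IC50 taken from plot of % growth inhibition vs concentration.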

A short description of test [4]: Cytotoxicity against human YCC-3 cells after 36 hrs by MTS assay. Format: cell-based. The following applies: YCC-3, 36 h. The method in brief: as §1
Test [5] has as its target Poly [ADP-ribose] polymerase 1 (Homo sapiens, UniProt P09874). In words: Inhibition of PARP1 (unknown origin) after 15 mins by fluorometric analysis.

Sequence of Poly [ADP-ribose] polymerase 1 (P09874 whole entry): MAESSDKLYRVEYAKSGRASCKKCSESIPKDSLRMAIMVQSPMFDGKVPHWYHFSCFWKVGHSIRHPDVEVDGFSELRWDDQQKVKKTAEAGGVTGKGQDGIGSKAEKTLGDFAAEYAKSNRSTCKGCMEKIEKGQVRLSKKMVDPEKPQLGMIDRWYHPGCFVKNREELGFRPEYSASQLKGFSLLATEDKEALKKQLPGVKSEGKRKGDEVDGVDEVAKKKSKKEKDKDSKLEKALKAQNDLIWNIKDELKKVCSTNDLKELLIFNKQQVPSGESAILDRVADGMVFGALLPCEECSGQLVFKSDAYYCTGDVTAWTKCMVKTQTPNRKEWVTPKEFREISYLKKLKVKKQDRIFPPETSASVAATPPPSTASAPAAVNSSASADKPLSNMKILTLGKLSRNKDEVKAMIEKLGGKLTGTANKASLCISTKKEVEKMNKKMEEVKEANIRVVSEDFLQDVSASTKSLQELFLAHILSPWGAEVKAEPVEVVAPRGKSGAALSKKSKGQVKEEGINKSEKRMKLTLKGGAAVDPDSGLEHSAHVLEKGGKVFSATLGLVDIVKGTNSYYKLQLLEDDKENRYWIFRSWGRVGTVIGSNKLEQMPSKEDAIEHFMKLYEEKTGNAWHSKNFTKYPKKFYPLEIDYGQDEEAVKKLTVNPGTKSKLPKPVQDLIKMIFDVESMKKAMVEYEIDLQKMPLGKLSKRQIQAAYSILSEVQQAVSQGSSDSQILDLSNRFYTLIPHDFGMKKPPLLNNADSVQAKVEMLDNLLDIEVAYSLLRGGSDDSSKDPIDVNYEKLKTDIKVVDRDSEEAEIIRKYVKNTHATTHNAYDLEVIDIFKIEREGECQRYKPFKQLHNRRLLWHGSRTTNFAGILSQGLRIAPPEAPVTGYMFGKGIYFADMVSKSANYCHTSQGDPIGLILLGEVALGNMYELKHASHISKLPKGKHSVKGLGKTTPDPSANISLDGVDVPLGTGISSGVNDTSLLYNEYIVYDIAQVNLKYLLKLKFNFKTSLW

With `O=c1[nH]c(CCCN2CCC(c3ccccc3)CC2)nc2ccccc12`, the result in the test with YCC-3/D [1] and in the test with YCC-3 was inactive. The outcome in the test with YCC-3/D [2] was Active. The half-maximal inhibitory concentration (IC50) (commonly the concentration needed to halve the response being measured) in test [3] came to 96300 nM; in test [4], 126000 nM; in test [5], 79 nM.

In test [5], `O=c1[nH]c(CCCN2CCN(c3cccc(Cl)c3)CC2)nc2ccccc12` registered a half-inhibitory concentration (IC50) of 1010 nM.

In the case of `O=c1[nH]c(CCCN2CCN(c3ccc(F)cc3)CC2)nc2ccccc12`, the outcome in the test with YCC-3/D [1] and in the test on YCC-3 was inactive. Also, the outcome in the test with YCC-3/D [2] was Active. For the same compound, the values for the IC50 in test [3], in test [4] and in test [5] were > 200000 nM, > 200000 nM and 77 nM, respectively.

In test [5], `O=c1[nH]c(CCCN2CC=C(c3ccc(F)cc3)CC2)nc2ccccc12` came in with an IC50 of 304 nM.

Take `COc1ccccc1N1CCN(CCCc2nc3ccccc3c(=O)[nH]2)CC1`: half-maximal inhibition in test [5] (IC50) was put at 189 nM.

The compound `O=c1[nH]c(CCCN2CCC(c3ccc(Cl)cc3)CC2)nc2ccccc12` came in with an IC50 in test [5] of 388 nM.

For `CCCCc1nc2ccccc2c(=O)[nH]1`, half-maximal inhibition in test [5] (IC50) required 8890 nM.
